Converted amounts (≈) assume the structure as drawn.
What was measured:
HIV-2(ROD) = experiment: Inhibition of HIV-2 induced cytopathic effect in MT-4 cells; format: cell-based; settings: for EC50: MT4, 120 h, read-out: IC50a (50% effective concentration, 50% protection of MT-4 cells against the cytopathic effect of HIV)
Procedure, shortened: (§1)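 MT-4 cells were kept in RPMI 1640 with 10% heat-inactivated FCS, 2 mM glutamine, 0.1% sodium bicarbonate and 20 µg/ml gentamicin. Virus stocks (HIV-1 IIIB/LAI, HIV-2 ROD) were grown and titred in MT-4 cells and stored at -70°. 100-300 CCID50 were added to cells at 6×10^5 cells/ml with test compound, then incubated 5 d at 37°. Protection from cytopathic effect was read as viable cells by MTT. A reference drug was run alike.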

mock-infected MT-4 cells = experiment: Cytotoxicity for mock-infected MT-4 cells; format: cell-based; settings: MTT, printed in both strain rows
Procedure, shortened: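 Mock-infected MT-4 cells were grown in RPMI 1640 with 10% heat-inactivated FCS, 2 mM glutamine, 0.1% sodium bicarbonate and 20 µg/ml gentamicin. Cells (6×10^5 cells/ml) were exposed to test compound, and viability was measured by MTT to derive the 50% cytotoxic concentration. A reference drug was tested the same way.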

[1] = system: Herpes simplex virus-1 (KOS); experiment: microbe, parasite or virus in culture; format: cell-based; settings: for EC50: Human alphaherpesvirus 1, read-out: EC50 Herpes simplex virus-1 (KOS)
[2] = system: Herpes simplex virus-2 (G); experiment: microbe, parasite or virus in culture; format: cell-based; settings: Human alphaherpesvirus 2, read-out: EC50 Herpes simplex virus-2 (G)
Vaccinia virus = experiment: microbe, parasite or virus in culture; format: cell-based; settings: for EC50: Orthopoxvirus vaccinia, read-out: EC50 Vaccinia virus
HEL cultures = settings: microscopically detectable alteration of normal cell morphology
[3] = system: Herpes simplex virus-1 TK- KOS ACVr; experiment: microbe, parasite or virus in culture; format: cell-based; settings: Human alphaherpesvirus 1, read-out: EC50 Herpes simplex virus-1 TK- KOS ACVr
HIV-1(IIIB) = experiment: Inhibition of HIV-1 induced cytopathic effect in MT-4 cells; format: cell-based, Human immunodeficiency virus-1; settings: strain IIIB, 5 d, MTT
Procedure, shortened: as §1

Compound | EC50 (HIV-2(ROD)) [µg/mL] | IC50b (50% cytotoxic concentration, reduces viability of mock-infected MT-4 cells by 50%) (mock-infected MT-4 cells) [µg/mL] | EC50 [1] [µg/mL] | EC50 [2] [µg/mL] | EC50 (Vaccinia virus) [µg/mL] | Minimum cytotoxic concentration (HEL cultures) [µg/mL] | EC50 [3] [µg/mL] | IC50a (50% effective concentration, 50% protection of MT-4 cells against the cytopathic effect of HIV) (HIV-1(IIIB)) [µg/mL] | IC50a (50% effective concentration, 50% protection of MT-4 cells against the cytopathic effect of HIV) (HIV-2(ROD); strain ROD, MT-4 cells, 5 d, MTT) [µg/mL] | EC50 Herpes simplex virus-1 (KOS) ([1]; HEL cultures, reduces virus-induced cytopathogenicity by 50 %) | EC50 Vaccinia virus (Vaccinia virus)
O=C(O)c1ccccc1-n1c(-c2ccccc2)nc2ccccc2c1=O [AA1, 2-(4-oxo-2-phenyl-4H-quinazolin-3-yl)-benzoic acid] | > 125 | >125 | 100 (≈ 292 µM) | 58 (≈ 169 µM) | > 100 | >100 |  |  |  |  | 
O=C(O)c1cc(Br)ccc1-n1c(-c2ccccc2)nc2ccccc2c1=O [AA2, 5-Bromo-2-(4-oxo-2-phenyl-4H-quinazolin-3-yl)-benzoic acid] | > 88.2 | 88.20 | 50 (≈ 119 µM) | 58 (≈ 138 µM) | 100 (≈ 237 µM) | >100 | 58 (≈ 138 µM) |  |  |  | 
O=C(O)c1cc(Br)cc(Br)c1-n1c(-c2ccccc2)nc2ccccc2c1=O [AA3, 3,5-dibromo-2-(4-oxo-2-phenyl-4H-quinazolin-3-yl)-benzoic acid] | > 125 | >125 | 50 (≈ 100 µM) | 100 (≈ 200 µM) | 100 (≈ 200 µM) | >100 | 100 (≈ 200 µM) |  |  |  | 
Cc1cn([C@H]2C[C@H](N=[N+]=[N-])[C@@H](CO)O2)c(=O)[nH]c1=O [AZT, reference compound] |  | 65.90 |  |  |  |  |  | 0.0012 | 0.00062 |  | 
O=c1[nH]c(=O)n([C@H]2C[C@H](O)[C@@H](CO)O2)cc1/C=C/Br [Brivudin, reference compound] |  |  | 0.04 (≈ 0.12 µM) | 22 (≈ 66 µM) | 6 (≈ 18 µM) |  | 10 (≈ 30 µM) |  |  |  | 
Nc1ccn(C[C@@H](CO)OCP(=O)(O)O)c(=O)n1 [Cidofovir, reference compound] |  |  | 0.8 (≈ 2.87 µM) | 0.8 (≈ 2.87 µM) | 10 (≈ 35.8 µM) |  | 1 (≈ 3.58 µM) |  |  |  | 
O=C(O)c1ccccc1-n1c(-c2ccccc2)nc2c(Br)cc(Br)cc2c1=O [DBR1, 2-(6,8-Dibromo-4-oxo-2-phenyl-4H-quinazolin-3-yl)-benzoic acid] | > 83.2 | 83.15 | 58 (≈ 116 µM) | 50 (≈ 100 µM) | 100 (≈ 200 µM) | >100 | 100 (≈ 200 µM) |  |  |  | 
O=C(O)c1cc(Br)ccc1-n1c(-c2ccccc2)nc2c(Br)cc(Br)cc2c1=O [DBR2, 5-Bromo-2-(6,8-dibromo-4-oxo-2-phenyl-4H-quinazolin-3-yl)-benzoic acid] | > 64.2 | 64.18 | > 20 | > 20 | > 20 | 100 | > 20 |  |  |  | 
O=C(O)c1cc(Br)cc(Br)c1-n1c(-c2ccccc2)nc2c(Br)cc(Br)cc2c1=O [DBR3, 3,5-Dibromo-2-(6,8-dibromo-4-oxo-2-phenyl-4H-quinazolin-3-yl)-benzoic acid] | > 125 | >125 | > 100 | > 100 | > 100 | >100 | > 100 |  |  |  | 
O=C(O)c1ccccc1-n1c(-c2ccccc2)nc2ccc(Br)cc2c1=O [MBR1, 2-(6-Bromo-4-oxo-2-phenyl-4H-quinazolin-3-yl)-benzoic acid] | > 125 | >125 | > 20 | > 20 | > 20 | 100 | > 20 |  |  |  | 
O=C(O)c1cc(Br)ccc1-n1c(-c2ccccc2)nc2ccc(Br)cc2c1=O [MBR2, 5-Bromo-2-(6-bromo-4-oxo-2-phenyl-4H-quinazolin-3-yl)-benzoic acid] | > 60.4 | 60.40 | 12 (≈ 24 µM) | 12 (≈ 24 µM) | 12 (≈ 24 µM) | 100 |  |  |  | distinct antiviral activity | distinct antiviral activity
NC(=O)c1ncn([C@@H]2O[C@H](CO)[C@@H](O)[C@H]2O)n1 [Ribavirin, reference compound] |  |  | > 250 | > 250 | > 250 |  | > 250 |  |  |  | 

— paper PMC3178989 (Indian Journal of Pharmaceutical Sciences, 2010)
